# Screening data (PubChem)
# INS promoter act = activators of insulin promoter-driven GFP, primary screen, imaging, TRM-6 cells (human fetal islet line), eGFP reporter, cell count; plate-scaled: unstimulated 0, stimulated control 100; activation, % at 2 µM; hit rate 0.81% among 130,000; AID 1296, 2008;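 active means activation at 2 µM above a set limit, confirmed on inspection of the cell images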;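 further: share of cells whose green reporter signal exceeds an intensity cutoff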
#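 Assay system: TRM-6 human fetal islet cells, insulin promoter–eGFP reporter; Also added: 0.75 µM tamoxifen as reporter inducer; Schedule: 15 h tamoxifen pre-treatment, 48 h compound treatment at 37 °C; Signal: fixed-cell fluorescence microscopy, eGFP plus Hoechst; Read-out: percent activation from GFP-positive cell fraction; Control set: stimulated and unstimulated wells.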
# Hits are given with their value; i = inactive; [ ] = remark or other dose. The full list was thinned out, with hits kept by preference.
SMILES,INS promoter act
Cc1nn(C)c(C)c1/C=N/N=C1\CCC2C3CCc4cc(O)ccc4C3CCC12C (configuration not stated),91
O=S(=O)(NCc1csc(-c2cccnc2)n1)c1cccs1,i
CCOC(=O)NC(c1ccccc1)C1CCCCC1=O (configuration not stated),i
CC1CCCC(C)N1C(=O)COC(=O)C(Cc1ccccc1)NC(=O)c1cccs1 (configuration not stated),i
O=C(CSc1nc2nn(-c3ccccc3)c(=O)c-2c2n1CCCCC2)NCCCc1ccccc1,i
CCOC(=O)C1CCN(C(=O)N(CC)CC)CC1,254
O=C(CCN1CCN(S(=O)(=O)c2ccc(Br)cc2)CC1)Nc1ccccc1F,i
Cc1ccccc1OCCCC(=O)Nc1ccc2c(c1)OCO2,i
CC(C)CNC(=O)C1CCCN(C(=O)NCc2ccccc2)C1 (configuration not stated),i
COc1ccc(O[C@H]2C=C[C@@H](c3ccccc3)O[C@@H]2CO/N=C(\C)CCN2CCCCc3nc(C)c(C)cc32)cc1,i
CC(=O)N1N=C(C)CC1c1ccc(O)cc1 (configuration not stated),i
CCCCN(CCCC)Cc1ccc(C(=O)NNC(=O)Nc2ccc(F)cc2)o1,i
CC1CCN(C(=O)CSc2nnc(Cc3cccn3C)n2-c2ccc(F)cc2)CC1,i
Nc1c(C(=O)Nc2nccs2)sc2nc(-c3cccs3)cc(C(F)(F)F)c12,181.7[may fluoresce]
COc1ccc(C(=O)CCNc2ccc3c(c2)OCCO3)cc1,356
COC(=O)C(NC(=O)CNS(=O)(=O)c1ccc(Br)cc1)c1ccccc1 (configuration not stated),275.0
COc1ccc(CCNC(=O)c2cc(S(=O)(=O)N3CCC4(CC3)OCCO4)ccc2F)cc1OC,i
CCOc1cc(S(=O)(=O)Nc2ccc(Cl)cn2)ccc1Cl,i
O=C(Cn1ncc(Cl)c(Cl)c1=O)c1ccc(Cl)cc1,i
O=C(c1cc(COc2ccc(F)cc2F)on1)N1CCSCC1,i
Cc1cccc(NC(=O)CSc2ccc(C(N)=O)cc2[N+](=O)[O-])c1C,i
CCOC(=O)C(C)Sc1nc2ccccc2c(=O)n1CC (configuration not stated),426
O=C1c2ccccc2C(=O)N1CCCc1c[nH]c2ccc(Cl)cc12,i
CN(C)c1ccc(/C=C/C=C2/SC(=S)N(c3ccccc3)C2=O)cc1,295.8
Cc1c(Cl)ccc2c1NC(=O)[C@]21N[C@@H](Cc2ccccc2)[C@H]2C(=O)N(c3ccc(F)cc3)C(=O)[C@H]21,i
SMILES,INS promoter act
CC(C)CCNC(=O)NC(=O)COC(=O)C1=COCCO1,i
Nc1ccccc1C(=O)N/N=C1\C2CN3CCN(C2)CC1(c1ccccc1)C3,i
CCCCC/C(=N\NC(=O)CCC(=O)NCc1ccccc1)c1ccccc1,371
CCn1c(SCC(=O)NCc2cccs2)nc2c1c(=O)n(C)c(=O)n2C,i
CCCn1c(=O)n(C)c(=O)c2c(SCC(=O)NCc3ccco3)nc(C3CC3)nc21,i
Nn1cnnc1SCC(=O)Nc1ccc2c(c1)OCO2,i
Cc1ccc(NS(=O)(=O)c2ccc(OCC(=O)Nc3cccc([N+](=O)[O-])c3)c(C)c2)cc1,i
CCN(C(=O)CCc1nc(-c2ccccc2F)no1)c1cc(OC)ccc1OC,i
CC(CN1CCCCC1)OC(=O)C(C)(c1ccccc1)c1ccccc1 (configuration not stated),i
N#C/C(=C\c1ccc(OC(=O)c2ccc(Br)s2)cc1)c1nc2ccccc2[nH]1,i
C/C(=N/OC(=O)c1ccc(F)cc1)c1ccc(C)cc1,i
Cc1ccc(S(=O)(=O)N2CCN(C(=O)c3ccc([N+](=O)[O-])cc3)C2)cc1,i
Cc1ccccc1-c1nc(Cc2ccc(Cl)cc2)no1,102.9
Cn1c2ccccc2n2c(=O)c(Cl)c(-c3ccccc3)c(C#N)c12,i
O=C1CC(N2CCN(c3ccccc3)CC2)C(=O)N1c1ccc2c(c1)OCO2 (configuration not stated),i
O=c1[nH]c(CN2CCN(Cc3ccc4c(c3)OCO4)CC2)nc2ccccc12,i
O=C1CCCCC1C(Nc1ccc(Cl)cc1)c1ccccc1 (configuration not stated),214
Cc1ccccc1NC(=S)N(CCN1CCOCC1)Cc1ccccc1F,i
Cc1cc(-n2nc(C)cc2C)nc(N)n1,i
O=C(N1CCCCCC1)N1CCN(S(=O)(=O)N2CCCCC2)CC1,i
CCN(CC)c1ccc(/C=C/C(=O)C2C(=O)C=C(C)OC2=O)cc1 (configuration not stated),809.1[fluoresces]
COc1ccc(F)cc1S(=O)(=O)N1CCCC(C)C1 (configuration not stated),i
N#C/C=C(/N)N1CCN(c2ccc(Cl)c(Cl)c2)CC1,i
Cc1ccc(C(=O)NN(CCC(=O)NC(C)(C)C)C2=NS(=O)(=O)c3ccccc32)cc1,i
Cc1ccc(-n2c(CNc3ccc(F)cc3)nnc2SCC(=O)N2CCCC2)cc1,162
SMILES,INS promoter act
C=CCNC(=O)CN(c1cccc(Br)c1)S(C)(=O)=O,i
Cc1cc(C(F)(F)F)nc(SCC(=O)Nc2ccccc2)n1,i
O=S(=O)(NC1=NCCC1)c1cccc(NC(=S)NCCc2ccccc2)c1,i
NS(=O)(=O)c1ccc(CCNC(=O)CN2CCCCCC2)cc1,i
O=C(Cc1ccc(-c2ccccc2)cc1)NNC(=S)NCc1ccco1,i
CCC(CC)NC(=O)COC(=O)c1ccc(NS(=O)(=O)c2ccc3c(c2)OCCO3)cc1,i
O=C(Cn1c(=O)n(-c2ccc(F)cc2)c(=O)c2sccc21)c1ccccc1,i
CCOc1ccccc1CN1CCN(Cc2nc3c(s2)CCCC3)CC1CCO (configuration not stated),i
COCCNC(=O)C(=O)NCCN1CCOCC1,494
COc1ccc(NC(=O)CSc2nnc(-c3ccoc3C)n2CC2CCCO2)cc1 (configuration not stated),506.3
CCC(C)Cn1c(C(C)O)nc2ccccc21 (configuration not stated),i
COc1ccc(C2Nc3ccccc3C(=O)N2Cc2ccco2)cc1COc1ccc(NC(C)=O)cc1 (configuration not stated),i
CCc1ccc(N(C(=O)c2csnn2)C(C(=O)NC(C)(C)C)c2cccnc2)cc1 (configuration not stated),i
CN(C)CCCNC(=S)NCCNc1nc2cc3c(cc2cc1C#N)OCO3,i
Cc1c2ccccc2nc2c(F)c(NC(C)C)c(F)c(F)c12,233
Cc1cc(NCCO)nc(-n2nc(C)cc2C)n1,i
Cc1c(N(C(=O)CNC(=O)c2ccccc2)C2(C(=O)NC3CCCCC3)CCCCC2)c(=O)n(-c2ccccc2)n1C,i
Cc1nnc(N2CCOCC2)c2nn(-c3cccc(Cl)c3)c(C)c12,233.3
Cc1cccc(OCc2n[nH]c(=S)n2C2CCCCC2)c1,i
CCCC(=O)Nc1ccc(C(=O)NNC(=O)COc2ccc(Br)c(C)c2)cc1,i
CCc1ccc(C(=O)NNC(=O)OC)cc1,i
CCNc1nc(NCC)nc(SCCOc2ccc(C)cc2)n1,i
CCC(CC)C(=O)c1c[nH]c(C(=O)NCc2ccncc2)c1,i
O=C(NCc1ccco1)c1ccc(-c2ccccc2Cl)o1,i
COC(=O)C1=C(C)NC(=S)NC1c1ccc(-c2cccc(Cl)c2)o1 (configuration not stated),i
O=C(COC(=O)c1ccc2ccccc2n1)c1ccccc1,i
CCCS(=O)(=O)N1CCN(C(=O)COc2ccc(-c3ccccc3)cc2)CC1,i
Cc1cccc(OCCCC(=O)NC(C)c2ccccc2)c1 (configuration not stated),85
Cc1cc(C(=O)OCC(=O)Nc2ccc(F)cc2)c(C)o1,i
Cc1ccc(CN2CCN(Cc3cnc(N4CCOCC4)s3)CC2CCO)o1 (configuration not stated),i
